Activity calls are given as the source filed them. No cut-off for these calls is given here.
Columns and labels:
MCF7 [1] = assay: Cytotoxicity against human MCF7 cells assessed as reduction in cell viability after 24 hrs by MTT assay; assay type: functional, cell-based; conditions: MCF7, 24 h
Summary of the method: (§1)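 Cells seeded ~5 × 10^3 per well in 96-well plates, exposed to 0–40 µM for 24 h. MTT added at 0.5 mg/ml for 3 h, formazan dissolved in DMSO, absorbance read at 540 nm. IC50 taken from plotted curves. Duplicate wells, two independent repeats. MCF7 grown in DMEM, MDA-MB-231 in RPMI, both with 10% FBS at 37 °C and 5% CO2.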

MDA-MB-231 [2] = assay: Cytotoxicity against human MDA-MB-231 cells assessed as reduction in cell viability after 24 hrs by MTT assay; assay type: functional, cell-based; conditions: MDA-MB-231, 24 h; summary of the method: as §1
MDA-MB-231 [3] = assay: Induction of apoptosis in human MDA-MB-231 cells assessed as early apoptotic cells at 2.5 uM after 24 hrs by annexin V-FITC/Propidium iodide staining based flow cytometric analysis (reference value: 1.54%); assay type: functional
MDA-MB-231 [4] = assay: Induction of apoptosis in human MDA-MB-231 cells assessed as reduction in size of cells at 2.5 uM by phase contrast microscopic method; assay type: functional, cell-based; conditions: time 6-24 hrs, TDE = time-dependent effect
Summary of the method: (§2)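 ~5 × 10^4 cells in 6-well plates, either DMSO control or 2.5 µM. Morphology imaged at 0, 6, 12 and 24 h.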

MCF7 [5] = assay: Induction of apoptosis in human MCF7cells assessed as reduction in number of cells at 2.5 uM by phase contrast microscopic method; assay type: functional, cell-based; conditions: time 6-24 hrs, TDE = time-dependent effect; summary of the method: as §2
MCF7 [6] = assay: Induction of apoptosis in human MCF7cells assessed as reduction in size of cells at 2.5 uM by phase contrast microscopic method; assay type: functional, cell-based; conditions: time 6-24 hrs, TDE = time-dependent effect; summary of the method: as §2
MCF7 [7] = assay: Induction of apoptosis in human MCF7 cells at 2.5 uM after 24 hrs by annexin V-FITC/Propidium iodide staining based flow cytometric analysis relative to tanshinone-2A; assay type: functional
MCF7 [8] = assay: Induction of apoptosis in human MCF7 cells assessed as increase in cleaved PARP level at 2.5 uM after r24 hrs by Western blot analysis; assay type: functional, cell-based; conditions: time 24.0 hrs
Summary of the method: (§3)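 MCF7 or MDA-MB-231 cells given 2.5 µM or DMSO for 24 h, then lysed in RIPA buffer. Immunoblots probed overnight at 4 °C, followed by infrared-labelled secondary antibody for 1 h at 37 °C. Bands imaged and quantified densitometrically, with GAPDH as loading control. Representative of two independent experiments.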

MCF7 [9] = assay: Induction of apoptosis in human MCF7 cells assessed as change in Bcl-xL protein expression at 2.5 uM after 24 hrs by Western blot analysis; assay type: functional, cell-based; summary of the method: as §3
MCF7 [10] = assay: Induction of apoptotic in human MCF7 cells assessed as increase in Bim protein expression at 2.5 uM after 24 hrs by Western blot analysis; assay type: functional, cell-based; summary of the method: as §3
MCF7 [11] = assay: Induction of autophagy in human MCF7 cells assessed as increase in CHOP mRNA expression at 2.5 uM after 24 hrs by RT-PCR analysis; assay type: functional, cell-based
MCF7 [12] = assay: Induction of autophagy in human MCF7 cells assessed as increase in UVRAG mRNA expression at 2.5 uM after 24 hrs by RT-PCR analysis; assay type: functional, cell-based
Summary of the method: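 Total RNA was taken with TRIzol from MCF7 cells treated 24 h with 2.5 µM compound or DMSO, then reverse transcribed. SYBR Green qPCR ran 40 cycles of 95 °C 15 s / 60 °C 1 min. Relative expression was calculated by 2^-ΔΔCt against DMSO-treated cells, normalized to housekeeping genes (GAPDH, B2M and others). Samples run in duplicate, two independent experiments, values averaged.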

MCF7 [13] = assay: Induction of autophagy in human MCF7 cells assessed as increase in GADD34 mRNA expression at 2.5 uM after 24 hrs by RT-PCR analysis; assay type: functional, cell-based
MCF7 [14] = assay: Induction of autophagy in human MCF7 cells assessed as increase in PPP1R15A mRNA expression at 2.5 uM after 24 hrs by PCR microarray analysis; assay type: functional, cell-based
Summary of the method: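 MCF7 cells (~10 × 10^6) were treated with 2.5 µM compound or DMSO for 24 h. Total RNA was converted to cDNA and run on an Unfolded Protein Response RT2 Profiler PCR array. Log2 fold change was computed by 2^-ΔΔCt against control cells, normalized to the mean of ACTB, B2M, GAPDH, HPRT1 and RPLPO.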

MCF7 [15] = assay: Induction of autophagy in human MCF7 cells assessed as increase in CHOP protein expression at 2.5 uM after 24 hrs by Western blot analysis; assay type: functional, cell-based; summary of the method: as §3
MCF7 [16] = assay: Induction of autophagy in human MCF7 cells assessed as increase in LC3-2 conversion level after 24 hrs by Western blot analysis; assay type: functional, cell-based; conditions: dose 1.25-5 µM
Summary of the method: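 MCF7 cells exposed for 24 h to 0, 1.25, 2.5 or 5 µM. Western blot with GAPDH as loading control. LC3-II/I ratio obtained by densitometry. At least two independent experiments.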

MCF7 [17] = assay: Induction of apoptosis in human MCF7 cells assessed as increase in cleaved-PARP protein expression at 2.5 uM after 24 hrs in presence of chloroquine by Western blot analysis; assay type: functional, cell-based
Summary of the method: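 MCF7 cells given 2.5 µM alone or combined with 50 µM chloroquine for 24 h. Western blot for cleaved PARP, p62 and LC3, with GAPDH as loading control. LC3-II/I ratio by densitometry. At least two independent experiments.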

MCF7 [18] = assay: Induction of autophagy in human MCF7 cells assessed as increase in p62 degradation at 2.5 uM after 24 hrs in presence of chloroquine by Western blot analysis; assay type: functional, cell-based
Summary of the method: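 MCF7 cells were given 2.5 µM compound alone or combined with 50 µM chloroquine, with DMSO control, for 24 h. Lysates were immunoblotted for p62 and LC3, with GAPDH as loading control. Band intensities were quantified by infrared imaging. At least two independent experiments.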

MCF7 [19] = assay: Induction of autophagy in human MCF7 cells expressing mCherry-tagged p62 assessed as reduction in p62 expression at 2.5 uM after 24 hrs by live-cell confocal microscopic analysis; assay type: functional, cell-based
Summary of the method: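 MCF7 cells were co-transfected with GFP-LC3 and mCherry-p62 constructs. 24 h later they were exposed to 2.5 µM compound, 50 µM chloroquine or DMSO for a further 24 h. Nuclei were stained with Hoechst 33342 and cells imaged by live-cell confocal microscopy. Two independent experiments.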

MCF7 [20] = assay: Induction of autophagy in human MCF7 cells assessed as LC3-2 to LC3-1 protein ratio at 1.25 uM after 24 hrs by Western blot analysis (reference value: 0.22 to 0.8); assay type: functional
MCF7 [21] = assay: Induction of autophagy in human MCF7 cells assessed as LC3-2 to LC3-1 protein ratio at 5 uM after 24 hrs by Western blot analysis (reference value: 0.22 to 0.8); assay type: functional
MCF7 (Homo sapiens) = assay: Induction of apoptosis in human MCF7 cells assessed as increase in cell death at 2.5 uM after 24 hrs by EtBr/AO staining based fluorescence microscopic method
MCF7 [22] = assay: Induction of autophagy in human MCF7 cells assessed as LC3-2 to LC3-1 protein ratio at 2.5 uM after 24 hrs in presence of chloroquine by Western blot analysis (reference value: 0.52 to 0.65)

O=C1C(=O)c2sccc2-c2ccccc21
IC50 (MCF7 [1]): 1860 nM
IC50 (MDA-MB-231 [2]): 2960 nM
Activity (MDA-MB-231 [3]): 24.7%
Activity (MDA-MB-231 [4]): Tde
Activity (MCF7 [5]): Tde
Activity (MCF7 [6]): Tde
fold change (FC) (MCF7 [7]): >=2
Activity (MCF7 [8]): Active
Activity (MCF7 [9]): inactive
Activity (MCF7 [10]): Active
Activity (MCF7 [11]): Active
Activity (MCF7 [12]): Active
Activity (MCF7 [13]): Active
Activity (MCF7 [14]): Active
Activity (MCF7 [15]): Active
Activity (MCF7 [16]): Dose-dependent effect
Activity (MCF7 [17]): inactive
Activity (MCF7 [18]): inactive
Activity (MCF7 [19]): Active
Ratio (MCF7 [20]): 0.53
Ratio (MCF7 [21]): 11.4
Activity (MCF7 (Homo sapiens)): Active
Ratio (MCF7 [22]): 1.1

O=C1C(=O)c2ccsc2-c2ccccc21
IC50 (MCF7 [1]): 1940 nM
IC50 (MDA-MB-231 [2]): 2600 nM
Activity (MDA-MB-231 [3]): 11.9%
Activity (MDA-MB-231 [4]): Tde
Activity (MCF7 [5]): Tde
Activity (MCF7 [6]): Tde
fold change (FC) (MCF7 [7]): >=2
Activity (MCF7 [8]): Active
Activity (MCF7 [9]): inactive
Activity (MCF7 [10]): Active
Activity (MCF7 [11]): Active
Activity (MCF7 [12]): Active
Activity (MCF7 [13]): Active
Activity (MCF7 [14]): Active
Activity (MCF7 [15]): Active
Activity (MCF7 [16]): Dose-dependent effect
Activity (MCF7 [17]): inactive
Activity (MCF7 [18]): inactive
Activity (MCF7 [19]): Active
Ratio (MCF7 [20]): 10.2
Ratio (MCF7 [21]): 34.1
Activity (MCF7 (Homo sapiens)): Active
Ratio (MCF7 [22]): 0.92
